Test [1] deals with KB. The test can be described thus: Cytotoxicity against human KB cells by SRB assay. In kind it is functional. The following applies: read-out: ED50 (the source's name). In a few lines:
(§1)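 Compounds in 10% DMSO added to cell suspension; 72 h at 37° in humidified 5% CO2. Cells fixed with cold trichloroacetic acid at 4° for 1 h, sulforhodamine B stained 30 min, dye solubilized in 10 mM Tris base, OD 515 nm. A zero-day control was subtracted. Survival is relative to solvent-treated cultures over various concentrations.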
In general terms: The SRB assay estimates cell density from bound dye.

Test [2] in a line: Cytotoxicity against human U373 cells by SRB assay. Type of test: functional, U-373MG ATCC. The following applies: U373 MG, read-out: ED50 (the source's name). In a few lines:
as §1

Test [3] has as its system HT. The test can be described thus: Cytotoxicity against human HT cells by SRB assay. In kind it is functional. The following applies: read-out: ED50 (the source's name). In a few lines: as §1
Test [4] deals with LNCaP. The test can be described thus: Cytotoxicity against human LNCAP cells by SRB assay. The following applies: read-out: ED50 (the source's name). In kind it is functional. A digest of the protocol: as §1
The test system of test [5] is ZR-75-1. The test can be described thus: Cytotoxicity against human ZR-75-1 cells by SRB assay. In kind it is functional. The following applies: read-out: ED50 (the source's name). In a few lines:
as §1

The test system of test [6] is Col2. The test can be described thus: Cytotoxicity against human Col2 cells by SRB assay. Type of test: functional. The following applies: read-out: ED50 (the source's name). In a few lines:
as §1

The nature of test [7]: Cytotoxicity against human drug-resistant KBV1 cells by SRB assay in absence of vinblastine. The following applies: KB-V1, read-out: ED50 (the source's name). Type of test: functional. In a few lines:
as §1

Test [8] relates to A-431. The test can be described thus: Cytotoxicity against human A431 cells by SRB assay. In kind it is functional. The following applies: read-out: ED50 (the source's name). In a few lines: as §1
Test [9] has as its system SK-MEL-2. The test can be described thus: Cytotoxicity against human SK-MEL-2 cells by SRB assay. The following applies: read-out: ED50 (the source's name). In kind it is functional. In a few lines: as §1
The nature of test [10]: Cytotoxicity against human BC1 cells by SRB assay. Type of test: functional. The following applies: read-out: ED50 (the source's name). In a few lines: as §1
The test system of test [11] is P388. The test can be described thus: Cytotoxicity against mouse P388 cells after 48 hrs by SRB assay. Type of test: functional. The following applies: P388, 48 h, read-out: ED50 (the source's name). A digest of the protocol: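 P-388 cells at 10×10^4 cells/ml, exposed to compounds for 48 h at 37° in 5% CO2. Plates were centrifuged and supernatant removed, then cells fixed with 20% trichloroacetic acid at 4° for 1 h. Sulforhodamine B staining and OD read as for the adherent lines. Survival is relative to solvent controls.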

Test [12] is described as follows: Cytotoxicity against human drug-resistant KBV1 cells by SRB assay in presence of vinblastine. The following applies: KB-V1, read-out: ED50 (the source's name). Type of test: functional. In a few lines:
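Same SRB protocol (72 h, 37°, 5% CO2, TCA fix, OD 515 nm, zero-day subtraction). KB-V1 cells were exposed to various compound concentrations with vinblastine at 1 μg/ml in the medium. Survival is relative to solvent-treated controls.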

In test [13] the test system is Lu1. The test can be described thus: Cytotoxicity against human Lu1 cells by SRB assay. In kind it is functional. The following applies: read-out: ED50 (the source's name). In a few lines: as §1
Test [14] deals with KBV1. The test can be described thus: Inhibition of ATP-dependent [3H]vinblastine binding to p-glycoprotein in multidrug-resistant human KBV1 cells. Type of test: cell-based. A digest of the protocol: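 Plasma membrane vesicles from KB-V1 cells (60 μg protein) as P-glycoprotein source. Incubated with […] [3H]vinblastine and various compound concentrations (from DMSO) for 20 min at room temperature. Terminated by filtration onto BSA-pretreated glass fiber filters.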

Values after ≈ are worked out from the molar mass of the structure shown. Active and inactive are the calls of the source. The calls are words filed in the database; no cut-off is given here.

As for `CC[C@H]1C[C@@H]2CN3CCc4c([nH]c5ccccc45)[C@](C(=O)OC)(C2)[C@H]13` [CORONARIDINE], the EC50 in test [1] is 13.6 µg/mL (≈ 40.2 µM); in test [2], 12 µg/mL (≈ 35.5 µM); in [3] it was > 20 µg/mL; in [4], 10.7 µg/mL (≈ 31.6 µM); in [5] it was > 20 µg/mL; in test [6], > 20 µg/mL. The EC50 was 11.2 µg/mL (≈ 33.1 µM) in [7]; 19.1 µg/mL (≈ 56.4 µM) in [8]; > 20 µg/mL in test [9]; 7.5 µg/mL (≈ 22.2 µM) in [10]; 3.8 µg/mL (≈ 11.2 µM) in test [11]; 1.9 µg/mL in test [12]. Further, in test [13], the EC50 came out at 10.9 µg/mL (≈ 32.2 µM).
As to `CC[C@]1(O)C[C@@H]2CN(CCc3c([nH]c4ccccc34)[C@@](C(=O)OC)(c3cc4c(cc3OC)N(C)[C@H]3[C@@](O)(C(=O)OC)[C@H](OC(C)=O)[C@]5(CC)C=CCN6CC[C@]43[C@@H]65)C2)C1` [VINBLASTINE], the EC50 in test [1] was 0.002 µg/mL (≈ 0.00247 µM); in test [2], 1.1 µg/mL (≈ 1.36 µM); in test [3], 0.02 µg/mL (≈ 0.0247 µM); in test [4], 0.1 µg/mL (≈ 0.123 µM); in [5], 0.3 µg/mL (≈ 0.37 µM); in test [6], 0.01 µg/mL (≈ 0.0123 µM). For the same molecule, the EC50 was 2.6 µg/mL (≈ 3.21 µM) in [7]; 0.05 µg/mL (≈ 0.0617 µM) in test [8]; 0.01 µg/mL (≈ 0.0123 µM) in test [9]; 0.06 µg/mL (≈ 0.074 µM) in test [10]; 0.02 µg/mL (≈ 0.0247 µM) in test [11]; 0.5 µg/mL in [12]. Also, the EC50 in [13] turned out to be 0.02 µg/mL (≈ 0.0247 µM).
As for `C/C=C1/CC2[C@H](C(=O)OC)C(NC)Cc3c([nH]c4ccccc34)[C@@H](c3cc4c(cc3OC)C3CCN5C[C@H]6C[C@H](CC)[C@H]5[C@@](C(=O)OC)(C6)C3N4)C[C@H]12` (some centres not stated) [VOACAMINE], the outcome in [14] was Active.

Source of the values: ChEMBL document CHEMBL1148085, “Indole alkaloids from Peschiera laeta that enhance vinblastine-mediated cytotoxicity with multidrug-resistant cells” (1994).
